The list is not random: actives were taken first. Their share in the collection is about 2.8%.
NPY-Y1 antag: NPY-Y1 receptor antagonists, primary screen, cell-based | inhibition, % at 3.6 µM | HEK293-CNG Y1 cells, membrane potential fluorescence; NPY at EC95, then isoproterenol | actives 1% (n = 200,000);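 active = inhibition above the campaign mean inhibition of all tested compounds plus 3 SD, cut at about 20% in these data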;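 note: 0% = DMSO wells given NPY plus isoproterenol and 100% = isoproterenol alone without NPY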
Target sequence (P25929 whole entry, looked up): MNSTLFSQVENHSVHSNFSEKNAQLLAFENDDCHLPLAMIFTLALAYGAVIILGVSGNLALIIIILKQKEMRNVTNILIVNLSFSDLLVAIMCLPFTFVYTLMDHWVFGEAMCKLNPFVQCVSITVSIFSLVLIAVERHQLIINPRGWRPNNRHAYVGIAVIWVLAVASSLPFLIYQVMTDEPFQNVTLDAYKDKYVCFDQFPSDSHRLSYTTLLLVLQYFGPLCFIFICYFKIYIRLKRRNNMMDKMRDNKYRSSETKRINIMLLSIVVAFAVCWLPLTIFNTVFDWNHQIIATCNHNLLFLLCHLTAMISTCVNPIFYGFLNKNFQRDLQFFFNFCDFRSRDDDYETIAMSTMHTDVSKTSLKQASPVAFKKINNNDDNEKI
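Material: HEK293 cells with Y1 receptor plus CNG channel; times: compound incubation 1 h at room temperature, readout 45 min post-stimulation; signal: fluorescence, membrane potential probe; read-out basis: fluorescence ratio normalized to % inhibition between controls; benchmarks: full-block control isoproterenol-only wells, zero-block control NPY plus isoproterenol wells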
PGE2 EP2 inh: human EP2 receptor antagonists, primary screen, TR-FRET cAMP, C6 glioma cells; Prostaglandin E2 receptor EP2 subtype (Homo sapiens), P43116; C6 glioma cells expressing human EP2; cells stimulated with saturating PGE2; inhibition, % at 25 µM; actives 0.52% (n = 260,000); AID 1422, 2008;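 active = percent inhibition above 40 after rounding to a whole number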;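 note: rat C6 glioma host cells with rolipram phosphodiesterase inhibitor present; the protocol text gives 20 µM as final concentration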
NPY1 pot ag: NPY-Y1 receptor potentiators or agonists, primary screen, cell-based; Neuropeptide Y receptor type 1 (Homo sapiens), P25929; activation, % at 3.6 µM; NPY-Y1 expressing cells, potentiator/agonist activation; actives 0.37% (n = 220,000); in the data active = activation above about 33%, passing the limit was not always enough;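 note: cells stimulated with NPY at EC10 then isoproterenol at EC100; 0% = low agonist plus stimulus and 100% = saturating agonist plus stimulus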
EP2 modulator: EP2 receptor modulators, cAMP readout, primary screen, cell-based, HTRF cAMP, PGE2 stimulation; Prostaglandin E2 receptor EP2 subtype (Homo sapiens), P43116; EP2-expressing cells, cAMP HTRF FRET, PGE2 co-stimulation; induction, % at 25 µM; actives 0.83% (n = 260,000); AID 940, 2007;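 active = compounds whose cAMP rise, as percent of the full-agonist control response, exceeds 60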;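 note: rat C6 glioma line stably carrying human EP2 under a CMV promoter; the protocol text gives 20 µM as final concentration; 100% = response of wells given 1 µM PGE2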
NPY-Y2 antag: NPY-Y2 receptor antagonists, primary screen, cell-based; Neuropeptide Y receptor type 2 (Homo sapiens), P49146; NPY-Y2 expressing cells, antagonist mode; inhibition, % at 2.7 µM; actives 0.99% (n = 140,000); AID 793, 2007; in the data active = inhibition above about 17%;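 note: 0% = vehicle with agonist challenge and 100% = reference antagonist with challenge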
NPY-Y2 PAM-ag: NPY-Y2 potentiators or agonists, primary screen, cell-based. Neuropeptide Y receptor type 2 (Homo sapiens), P49146. cells expressing NPY-Y2, potentiator/agonist read-out. activation, % at 3.6 µM. actives 0.45% (n = 220,000). AID 1359, 2008; in the data active = activation above about 27%;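 note: cells stimulated with NPY near EC25 plus isoproterenol at EC100; 0% = vehicle plus submaximal agonist and 100% = vehicle plus saturating agonist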
Active calls of the source: *; x = no result shown; + = active, no number.

SMILES	NPY-Y1 antag	PGE2 EP2 inh	NPY1 pot ag	EP2 modulator	NPY-Y2 antag	NPY-Y2 PAM-ag
CC(C)C(=O)N1CCN(c2ccccc2NC(=O)c2ccccc2F)CC1	x	11	x	21	x	x
CCOC(=O)C1CCN(C(=O)CN(c2cccc(Cl)c2Cl)S(C)(=O)=O)CC1	x	13	x	-19	x	x
Cc1n[nH]c(C)c1Sc1ccccc1N=Cc1cc(Cl)cc([N+](=O)[O-])c1O	2	9	7	21	7	5
CS(=O)(=O)N1CCN(c2ccc(NC(=O)c3ccc([N+](=O)[O-])o3)cc2)CC1	-4	15	1	-48	x	4
O=c1c2ccccc2nc(/C=C/c2cccnc2)n1Cc1ccccc1	-1	3	-8	16	x	-14
COc1cc(C(O)CO)ccc1O (stereo not drawn)	x	16	x	9	x	x
O=C(N/N=C/c1cccc2nccnc12)c1ccccc1O	x	15	1	-19	x	9
CN(C)C(CNC(=O)Cn1ccc2ccc(F)cc21)c1ccc2c(c1)OCO2 (stereo not drawn)	x	10	x	-19	x	x
CC1(C)CCCN(C(=O)c2ccc3c(c2NCCO)C(=O)c2ccccc2C3=O)C1	-22	11	51*	2	-9	54*
NC(=O)CSc1nnc(C2CCCCC2)n1-c1ccccc1	x	13	x	-2	x	x
COc1ccccc1OCC(O)CN1CCCCC1 (stereo not drawn)	x	10	x	17	x	x
Nc1ccc(N2CCCC2)cc1	x	68*	x	-94	x	x
C=C(C)Cn1c(COc2ccccc2)nc2ccccc21	x	11	x	69*	x	x
N#Cc1cn(Cc2ccccc2)c2ccccc12	-3	6	7	63*	1	-14
C=CCn1c(SCC)nc2sc3c(c2c1=O)CC(C)(C)OC3	x	7	x	80*	x	x
Cc1ccc(-c2nc3ncccc3o2)cc1NC(=O)c1cc2ccccc2o1	22*	16	10	31	20*	20
COC(=O)c1cccc(S(=O)(=O)N(CCCO)Cc2cc3cc(C)ccc3[nH]c2=O)c1	x	9	x	-18	x	x
CCN1CCc2c(sc(NC(=S)NC(=O)/C=C/c3ccccc3)c2C(N)=O)C1	x	84*	x	-177	x	x
COc1ccc(/C=C/C(=O)c2ccc(O)cc2)cc1COc1ccc(F)cc1	-6	4	7	43	-2	1
CCC(c1nnnn1C1CCCCC1)N(Cc1ccccc1)Cc1cc2cc(C)c(C)cc2[nH]c1=O (stereo not drawn)	x	7	x	59	x	x
CCOC(=O)C1=C(C)N(C)C(c2ccccc2)(C(F)(F)F)NC1=O (stereo not drawn)	x	43*	x	-18	x	x
O=C(c1c(F)cccc1F)N1CCCc2ccccc21	x	6	x	37	x	x
COc1cc(N=c2ssnc2Cl)cc(OC)c1	4	95*	-20	-6	2	3
CCN(CC)c1ccc2nc3ccccc3[n+](CC)c2c1	x	+	x	-294	x	x
C/C(Cl)=C\Cn1c(NCCO)nc2c1c(=O)n(C)c(=O)n2C	x	13	x	-28	x	x
SMILES	NPY-Y1 antag	PGE2 EP2 inh	NPY1 pot ag	EP2 modulator	NPY-Y2 antag	NPY-Y2 PAM-ag
NC(=O)c1cc(-c2ccc(N)cc2)nc2ccccc12	x	16	x	-45	x	x
Cc1ccc(C)n1Cc1ccccc1Cl	1	4	21	65*	x	-14
CCOc1ccccc1NC(=O)CSc1nnc(-c2cccs2)n1C	x	1	x	-43	x	x
Cc1ccccc1Nc1c(-c2cccnc2)nc2cccc(C)n12	-2	1	39*	28	x	29*
CCc1cc(C(=O)OC)c(NC(=O)C2CC(=O)NN2Cc2ccccc2)s1 (stereo not drawn)	-4	7	12	63*	1	12
C=CC(=O)N(C)c1nc(-c2ccccc2)cs1	x	20	x	-40	x	x
COc1ccc(-c2csc(Nc3ccccc3)[n+]2Cc2ccccc2)cc1	12	9	21	43	x	8
Cc1cccc(-c2cc3nc4c(c(N5CCOCC5)n3n2)CCCC4)c1	6	7	-33	61*	4	-15
Cc1cccc2cc(C(c3nnnn3Cc3ccccc3)N3CCCCC3)c(=O)[nH]c12 (stereo not drawn)	x	13	x	68*	x	x
COc1ccc2c(c1)C(C)CC(C)(C)N2C(=O)CSc1nc2ccccc2s1 (stereo not drawn)	35*	x	-26	45	29*	-5
O=C(CSc1nc(O)c(Cc2ccccc2F)c(=O)[nH]1)N1CCOCC1	x	5	x	-16	x	x
Cc1cc(C)nc(SCCCn2c(N3CCC(C)CC3)nc3c2c(=O)[nH]c(=O)n3C)n1	x	11	x	-18	x	x
Cc1ccc(C)c(CSc2nnc(-c3cccs3)n2Cc2ccco2)c1	53*	7	3	40	24*	-4
O=S(=O)(Nc1ncnc2sc3c(c12)CCC3)c1ccc(Cl)s1	-13	17	52*	-4	-1	46*
CCC1CCCCN1C(=O)CSc1nnc(-c2cc(C)cc(C)c2)o1 (stereo not drawn)	x	14	x	-4	x	x
CCOc1ccccc1N=c1oc2cc(O)ccc2cc1C(=O)NCC1CCCO1 (stereo not drawn)	36*	6	-45	26	25*	-12
COc1cccc(CN2CCN(C(=O)N3CCCC3)[C@@H](C)C2)c1	x	x	x	-50	x	x
O=C(Nc1nc(-c2nc3ccccc3s2)cs1)C1COc2ccccc2O1 (stereo not drawn)	13	42*	-22	-43	13	-7
CC(C)(C)NC[C@H](O)COc1nsnc1N1CCOCC1	-11	12	118*	19	1	104*
O=C(Nc1nc2ccsc2c(=O)s1)c1ccc(Cl)cc1	x	43*	6	-4	x	-24
CCSc1nnc(CNc2ccc(F)cc2)n1-c1ccc(OC)cc1	x	11	x	2	x	x
CCN1C(=O)c2cccc3c(NC(=O)C(C)(C)C)ccc1c23	1	50*	-12	-11	1	1

Compound activity from PubChem BioAssay.
